Measurements as given in ChEMBL document CHEMBL1145803, “Characterization of a series of 3-amino-2-phenylpropene derivatives as novel bovine chromaffin vesicular monoamine transporter inhibitors” (J Med Chem, 2003).

How the values were obtained:
[1] = biological target: Synaptic vesicular amine transporter (Bos taurus, UniProt Q27963); assay: Inhibitory constant for dopamine uptake into resealed bovine chromaffin granule ghosts through the vesicular monoamine transporter
In short: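 Resealed bovine chromaffin granule ghosts (20 mM Tris phosphate, 100 mM KCl, 150 mM sucrose, 10 mM fumarate, 100 µg/mL catalase, no ascorbate, pH 7.0; Ficoll/sucrose purified) preincubated 10 min at 30 °C in 0.3 M sucrose, 10 mM HEPES, 5 mM Mg-ATP, 5 mM MgSO4, catalase. Inhibitor (0 or 200 µM) added 2 min, then DA at six concentrations. Pellet catecholamines by HPLC-EC; Ki from competitive inhibition fit.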

[2] = biological target: Synaptic vesicular amine transporter (Bos taurus) (UniProt Q27963); assay: Km DA/Ki ratio was determined by different ghost preparations
Synaptic vesicular amine transporter (Bos taurus), sequence (Q27963 whole entry): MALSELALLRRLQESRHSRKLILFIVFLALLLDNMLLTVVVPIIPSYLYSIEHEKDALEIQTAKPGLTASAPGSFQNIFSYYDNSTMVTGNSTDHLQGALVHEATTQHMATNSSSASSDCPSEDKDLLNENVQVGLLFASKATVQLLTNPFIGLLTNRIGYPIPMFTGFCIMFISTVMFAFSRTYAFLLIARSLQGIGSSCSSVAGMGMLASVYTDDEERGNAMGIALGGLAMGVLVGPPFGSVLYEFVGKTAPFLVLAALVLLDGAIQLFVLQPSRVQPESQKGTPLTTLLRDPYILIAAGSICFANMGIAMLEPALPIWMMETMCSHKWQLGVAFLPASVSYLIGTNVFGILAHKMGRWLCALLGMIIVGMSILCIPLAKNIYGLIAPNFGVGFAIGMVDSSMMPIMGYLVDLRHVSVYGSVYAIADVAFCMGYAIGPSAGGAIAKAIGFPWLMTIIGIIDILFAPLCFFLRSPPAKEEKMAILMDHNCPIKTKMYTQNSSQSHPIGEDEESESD
In short: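 Ratio of Km for dopamine to Ki, each measured on the same ghost preparation in the dopamine uptake competitive-inhibition kinetics; used to normalize Km variation between ghost preparations.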

Synaptic vesicular amine transporter, sequence (Q27963 whole entry): as above

Structure (SMILES)	Ki [1] [µM]	Ratio [2]
NC/C(=C\Br)c1ccc(O)cc1	50	0.46
C=C(CNC)c1ccc(O)cc1	93.7	0.39
C=C(c1ccc(O)cc1)C(C)N(CC)CC (configuration not stated)	207	0.15
C=C(CN)c1ccc(C)cc1	55.9	0.59
C=C(C[n+]1ccccc1)c1ccccc1	241	0.12
C=C(CN)c1ccccc1	40.3	0.57
C=C(c1ccccc1)C(C)N (configuration not stated)	78.4	0.41
C=C(CN)c1ccc(OC)cc1	102	0.33
C=C(CN)c1cccc(O)c1	16.7	1.4
C=C(CN)c1cccc(OC)c1	30.2	0.76
C=C(CN(CC)CC)c1ccc(O)cc1	202	0.15

Next, values leading:

Ki [1] [µM]	Ratio [2]	Structure (SMILES)
18	1.76	C=C(CN)c1ccc(Cl)cc1
17.7	1.79	C=C(CN)c1ccc(Br)cc1
42.3	0.8	C=C(CN)c1ccc(F)cc1
15.5	1.52	C=C(CN)c1ccc(O)cc1
12.9	2.96	C=C(CN)c1ccc(I)cc1
